The results in this text go back to ChEMBL document CHEMBL1123532, “Conformationally defined adrenergic agents. 3. Modifications to the carbocyclic ring of 5,6-dihydroxy-1-(2-imidazolinyl)tetralin: improved separation of alpha 1 and alpha 2 adrenergic activities” (J Med Chem, 1986).

Test [1] addresses T1, Adrenergic receptor alpha-1 (Homo sapiens) (UniProt P35348+P25100+P35368). The test is described as follows: Compound was evaluated for alpha-1 adrenergic receptor activity in isolated rabbit aortic tissue, effective dose of norepinephrine (NE). The note with it: Oryctolagus cuniculus; target entry is the homologue from another species. An outline of the steps:
(§1)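 Helical aortic strip in 10-mL bath of Krebs buffer, pH 7.4, under 2 g initial tension and equilibrated 1 h with four washes. Cumulative norepinephrine curve run from 1 × 10^-8 to 1 × 10^-3 M, each response allowed to plateau. After washout, tension reset to 2 g and a cumulative test-compound curve run in the same tissue. Isometric contraction recorded; molar ED50 taken for each.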

The target in test [2] is T2, Adrenergic receptor alpha-2 (Homo sapiens) (UniProt P08913+P18825+P18089). Briefly: Compound was evaluated for alpha-2 adrenergic receptor activity in the phenoxybenzamine (PBZ) - pretreated dog saphenous vein, effective dose of norepinephrine (NE). Type of test: tissue-based. The note with it: Canis lupus familiaris, target entry is the homologue from another species. The method, boiled down: (§2)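 Beagle lateral saphenous vein rings (3-4 mm, either sex) in bicarbonate buffer with cocaine, hydrocortisone and propranolol, gassed with 95% O2/5% CO2 at 37 °C, pH 7.45, under 2 g. After maximal NE (1 × 10^-4 M) contraction and 60 min wash, exposed to phenoxybenzamine 1 × 10^-7 M for 30 min, then washed 60 min. Control cumulative NE curve, washout, then test-compound curve in the same tissue. Molar ED50 from isometric contraction.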

The target in test [3] is T2, Adrenergic receptor alpha-2 (Homo sapiens). Briefly: Compound was evaluated for alpha-2 adrenergic receptor activity in the phenoxybenzamine (PBZ) - pretreated dog saphenous vein, effective dose (CPD). Type of test: tissue-based. As to conditions: Canis lupus familiaris, target entry is the homologue from another species. An outline of the steps: as §2
Test [4] can be described thus: Compound was evaluated for the percent of maximum response of the tissue to NE. The format is functional.
The target in test [5] is T1, Adrenergic receptor alpha-1 (Homo sapiens). The test is described as follows: Compound was evaluated for alpha-1 adrenergic receptor activity in isolated rabbit aortic tissue, effective dose (CPD). As to conditions: Oryctolagus cuniculus; target entry is the homologue from another species. The method, boiled down: as §1
The target of test [6] is T2, Adrenergic receptor alpha-2 (Homo sapiens). The test is described as follows: Compound was evaluated for alpha-2 adrenergic receptor activity in the phenoxybenzamine (PBZ) - pretreated dog saphenous vein, effective dose (CPD); inactive. Type of test: tissue-based. The note with it: Canis lupus familiaris, target entry is the homologue from another species.
Test [7] is described as follows: Compound was evaluated for the percent of maximum response of the tissue to NE; IA=Inactive. Type of test: functional.
Test [8] addresses T1, Adrenergic receptor alpha-1 (Homo sapiens). The test is described as follows: Compound was evaluated for alpha-1 adrenergic activity in isolated rabbit aortic tissue, effective dose of norepinephrine (NE). The format is tissue-based. As to conditions: Oryctolagus cuniculus; Aorta; target entry is the homologue from another species. An outline of the steps:
(§3)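 Helical aortic strip in Krebs buffer (pH 7.4) at 2 g initial tension, equilibrated 1 h with four washes; isometric contraction recorded. Cumulative norepinephrine curve (1 × 10^-8 to 1 × 10^-3 M), each step to plateau; washes every 10-15 min for 60-90 min, tension reset to 2 g, then cumulative test-compound curve in the same tissue. Molar ED50 values; index (ED50 NE/ED50 CPD) computed per experiment.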

The target is the same in test [9]. Briefly: Compound was evaluated for alpha-1 adrenergic receptor activity in isolated rabbit aortic tissue, effective dose (CPD); IA=Inactive. The note with it: Oryctolagus cuniculus; target entry is the homologue from another species. An outline of the steps:
as §3

For test [10] the target is unchanged. The test is described as follows: Compound was evaluated for alpha-1 adrenergic activity in isolated rabbit aortic tissue, effective dose (CPD). The format is tissue-based. As to conditions: Oryctolagus cuniculus; Aorta; target entry is the homologue from another species. The method, boiled down:
as §1

In test [11] the target is T2, Adrenergic receptor alpha-2 (Homo sapiens). Briefly: Compound was evaluated for alpha-2 adrenergic receptor activity in the phenoxybenzamine (PBZ) - pretreated dog saphenous vein, effective dose (CPD); Inactive. The format is tissue-based. As to conditions: Canis lupus familiaris, target entry is the homologue from another species. An outline of the steps:
as §2

Values joined by “and” are separate entries in the source; they are usually repeats but may differ in a detail not shown here. Equal entries are not always repeated. Active and inactive are the calls of the source. The rule behind the calls is not given here.

`Oc1ccc2c(c1O)CCCC2C1=NCCN1` (stereo unspecified): the ED50 in test [1] stood at 140 nM; in test [2] it was 720 nM; in test [3], 5 nM; in test [5], 17 nM. For the same compound, the Emax in test [4] was 114 and 102.
On to `C[C@]1(C2=NCCN2)CCCc2c1ccc(O)c2O`, for which the ED50 was found to be 41 nM in test [1], 924 nM in [2], 6100 nM in test [3] and 16600 nM in test [5]. Also, the Emax in [4] was 69 and 76.
In the case of `CCC1(CC)CC[C@H](C2=NCCN2)c2ccc(O)c(O)c21`, the ED50 in test [1] is 98 nM; in [2] it was 603 nM; in test [5], 47000 nM. The same compound returned an Emax in test [4] of 44. Further, the ED50 entry in test [6] was “inactive”. In test [7], the Emax result was “inactive”.
For the compound `Oc1ccc2c(c1O)OCC[C@@H]2C1=NCCN1`, the ED50 in test [1] was 67 nM; in test [2] it was 720 nM; in test [3], 35 nM; in [5] it was 35 nM. Also, the Emax in [4] is 118 and 107.
With `Oc1ccc2c(c1O)CC[C@@H](c1ccccc1)[C@@H]2C1=NCCN1`, the ED50 in test [8] came to 73 nM; in test [2], 519 nM. Also, the ED50 entry in test [9] and in [3] was “inactive” in each case. In addition, in test [7], the Emax entry is “inactive”.
As for `C[C@@H]1CCc2c(ccc(O)c2O)[C@H]1C1=NCCN1`, the ED50 worked out at 4390 nM in [10], 48 nM in test [1], 560 nM in test [2] and 4500 nM in test [3].
As to `CC1(C)CC[C@H](C2=NCCN2)c2ccc(O)c(O)c21`, the ED50 entry in [11] was “inactive”. In addition, the ED50 in test [1] is 125 nM; in [2] it was 1240 nM; in test [5], 284 nM. Besides, the Emax in test [4] was found to be 100. Besides, the Emax entry in test [7] was “inactive”.
On to `Oc1ccc2c(c1O)SCC[C@@H]2C1=NCCN1`, for which the ED50 is 219 nM in test [1], 526 nM in test [2], 19 nM in test [3] and 20 nM in test [5]. The Emax in [4] was 129 and 105.
